According to ChEMBL document CHEMBL1649536, “First report of plasmid-mediated quinolone resistance determinant qnrS1 in an Escherichia coli strain of animal origin in Italy” (2009):
≈ marks a conversion by molar mass, not a printed value.

Tests used:
Type in all cases: functional
Escherichia coli [1] = experiment: Antibacterial activity against Escherichia coli 3963 by Etest method
How it was run: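 Strain 3963 is an E. coli poultry isolate of phylogenetic group D and multilocus sequence type 398. It was picked from 73 poultry isolates with ciprofloxacin MICs of ≥0.125 μg/ml. Resistance categories were assigned by published interpretive criteria.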

Escherichia coli [2] = experiment: Antibacterial activity against Escherichia coli TOP10 by Etest method
Escherichia coli [3] = experiment: Antibacterial activity against quinolone-resistant Escherichia coli TOP10-3963 transformant harboring qnrS1 gene by Etest method
How it was run: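 The transformant was made by extracting plasmid DNA from strain 3963 and transforming competent E. coli TOP10. Transformants were selected on LB agar containing 0.06 μg/ml ciprofloxacin and carried both qnrS1 and blaTEM-1.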

Structure (SMILES)	MIC (Escherichia coli [1]) [µg/mL]	MIC (Escherichia coli [2]) [µg/mL]	MIC (Escherichia coli [3]) [µg/mL]
CC1(C)S[C@@H]2[C@H](NC(=O)[C@H](N)c3ccccc3)C(=O)N2[C@H]1C(=O)O [AMPICILLIN]	≥ 256	6 (≈ 17.2 µM)	≥ 256
CO/N=C(\C(=O)N[C@@H]1C(=O)N2C(C(=O)O)=C(COC(C)=O)CS[C@H]12)c1csc(N)n1 [CEFOTAXIME]	0.047 (≈ 0.103 µM)	0.064 (≈ 0.141 µM)	0.064 (≈ 0.141 µM)
CO/N=C(\C(=O)N[C@@H]1C(=O)N2C(C(=O)O)=C(CSc3nc(=O)c(O)nn3C)CS[C@H]12)c1csc(N)n1 [CEFTRIAXONE]	0.032 (≈ 0.0577 µM)	0.064 (≈ 0.115 µM)	0.094 (≈ 0.169 µM)
O=C(O)c1cn(C2CC2)c2cc(N3CCNCC3)c(F)cc2c1=O [CIPROFLOXACIN]	0.38 (≈ 1.15 µM)		
CCN1CCN(c2cc3c(cc2F)c(=O)c(C(=O)O)cn3C2CC2)CC1 [ENROFLOXACIN]	2 (≈ 5.56 µM)	0.08 (≈ 0.223 µM)	0.5 (≈ 1.39 µM)
C[C@H]1COc2c(N3CCN(C)CC3)c(F)cc3c(=O)c(C(=O)O)cn1c23.C[C@H]1COc2c(N3CCN(C)CC3)c(F)cc3c(=O)c(C(=O)O)cn1c23.O [LEVOFLOXACIN]		0.006	0.25
CCn1cc(C(=O)O)c(=O)c2ccc(C)nc21 [NALIDIXIC ACID]	16 (≈ 68.9 µM)	2 (≈ 8.61 µM)	6 (≈ 25.8 µM)
